For series [1], the system named is Human immunodeficiency virus 1. Kind of series: Antiviral activity against HIV1 3b in human MT4 cells assessed as inhibition of viral spread in presence of 10% heat-inactivated fetal bovine serum. The class given is functional. Conditions: Human immunodeficiency virus 1, 3b, read-out: CIC95. In outline:
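Spread assay: HIV-1 IIIb infection of MT-4 T-lymphoid cells in medium with 10% heat-inactivated FBS. CIC95 is the concentration inhibiting 95% of viral spread. Mean of at least 3 independent experiments.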

Series [2] relates to Human immunodeficiency virus 1. The experiment in a line: Antiviral activity against HIV1 3b in human MT4 cells assessed as inhibition of viral spread in presence of 50% normal human serum. It counts as functional. Conditions: Human immunodeficiency virus 1, 3b, read-out: CIC95. In outline:
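Spread assay: HIV-1 IIIb infection of MT-4 T-lymphoid cells run with 50% normal human serum. CIC95 is the concentration inhibiting 95% of viral spread.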

The species named for the next series is Homo sapiens. The experiment in a line: Fraction unbound in human plasma proteins after 1 hr.
Series [3] in a line: (§1) AUC in Sprague-Dawley rat at 3 mg/kg, po. The class given is ADME, organism-based, Plasma. Also on record: dose 3 mg/kg, route oral. As to conditions: Sprague-Dawley, plasma. The essentials: (§2)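 Sprague–Dawley rats dosed iv in 20% DMSO/60% PEG400/20% water, or orally as a 1% methylcellulose suspension. Outputs: AUC after po dosing, plasma clearance, terminal-phase plasma half life after iv dosing, oral bioavailability.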

Series [4] is described as follows: Clearance in Sprague-Dawley rat plasma at 3 mg/kg, iv and 3 mg/kg, po. The class given is ADME, organism-based. In outline: as §2
Series [5] is described as follows: Terminal half life in Sprague-Dawley rat plasma at 3 mg/kg, iv. Also on record: dose 3 mg/kg, route intravenous. The class given is ADME, organism-based. The essentials:
as §2

Series [6] concerns the target Human immunodeficiency virus type 1 integrase (Human immunodeficiency virus 1, UniProt Q7ZJM1). Kind of series: Inhibition of HIV1 recombinant integrase strand transfer activity. The essentials: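 Strand-transfer assay: inhibitors added after integrase assembly and washes. IC50 is the concentration reducing integrase activity by 50%. Mean of at least three independent experiments.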

The nature of series [7]: (§3) Oral bioavailability in Sprague-Dawley rat at 3 mg/kg. The class given is ADME, organism-based. Conditions: Sprague-Dawley, in vivo. The essentials: as §2
A short description of series [8]: Metabolic stability assessed as intrinsic clearance in rat microsome at 1 uM after 90 mins. The class given is ADME. As to conditions: liver microsomes. In outline: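 Compound at 1 µM with microsomes at 1 mg/ml. Substrate degradation followed by LC/MS/MS over a 90 min incubation.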
(In general: Liver microsomes are a subcellular fraction often used to study metabolism.)

Series [9] concerns Rattus norvegicus. The description is as §1. It counts as ADME, organism-based, Plasma. Also on record: dose 3 mg/kg, route oral. Conditions: in vivo. The essentials: as §2
The test system of series [10] is Rattus norvegicus. Described as §3. As to conditions: in vivo. The class given is ADME, organism-based. The essentials:
as §2

The structures appear in SMILES notation.

Human immunodeficiency virus type 1 integrase, sequence (Q7ZJM1 whole entry): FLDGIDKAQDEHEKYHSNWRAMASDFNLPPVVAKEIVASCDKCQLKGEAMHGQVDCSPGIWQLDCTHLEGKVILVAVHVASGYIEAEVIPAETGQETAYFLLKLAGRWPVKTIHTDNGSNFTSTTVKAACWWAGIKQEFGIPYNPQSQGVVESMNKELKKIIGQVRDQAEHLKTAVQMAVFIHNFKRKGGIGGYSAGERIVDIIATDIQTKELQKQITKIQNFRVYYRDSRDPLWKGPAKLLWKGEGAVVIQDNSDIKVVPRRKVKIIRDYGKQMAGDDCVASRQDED

Consider `O=C(NCc1ccc(F)cc1)c1nc(-c2cccs2)nc(O)c1O`, for which the IC95 in series [1] is over 10000 nM.

What is called fraction unbound is free concentration divided by total concentration. A higher fraction unbound goes with weak binding. In general, AUC refers to concentration integrated over time. Read a low AUC as less exposure. The half-life is the time in which the quantity being followed falls by half. The IC50 is the concentration at which inhibition is half-maximal. In general, bioavailability refers to the share of a dose that reaches the circulation, judged against a reference dose that is usually intravenous. Read a high bioavailability as much systemic uptake. Take `Cn1c(C(C)(C)C)nc(C(=O)NCc2ccc(F)cc2C(N)=O)c(O)c1=O`: the IC95 in series [2] and in series [1] was 10 nM each time. In the series filed under Homo sapiens, this compound yielded a fraction unbound at 1 h of 0.06. The AUC in [3] turned out to be 0.6 µM·h. Moreover, in series [4], the clearance was determined as 55 mL/min/kg. For the same compound, in [5], the half-life was 3.6 h. Besides, the IC50 in [6] was found to be 20 nM. The compound also came in with a bioavailability in [7] of 23%.

The microsomal CLint is the rate of metabolic loss divided by the concentration. Consider `Cn1c(C(C)(C)C)nc(C(=O)NCc2ccc(F)cc2S(C)(=O)=O)c(O)c1=O`, for which the IC95 in [2] worked out at 20 nM; in [1] it was 10 nM. The same compound showed an area under the curve (AUC) in [3] of 0.6 µM·h. In addition, the microsomal CLint at 1 µM in series [8] turned out to be 63 µL/min/mg. The compound further came in with a clearance in [4] of 37 mL/min/kg. The half-life in series [5] is 1.8 h. Besides, the IC50 in series [6] came out at 20 nM. The bioavailability in series [7] was 17%.

Turning to `CCOc1ccccc1CNC(=O)c1nc(C(C)(C)C)n(C)c(=O)c1O`, the IC95 in series [2] turned out to be 500 nM; in [1] it was 120 nM. Besides, in [6], the IC50 worked out at 20 nM.

Take `CC(C)(C)c1nc(O)c(O)c(C(=O)NCc2ccc(F)cc2S(C)(=O)=O)n1`: in series [6], the IC50 was found to be 60 nM.

For the compound `CCOc1ccccc1CNC(=O)c1nc(C(C)(C)C)nc(O)c1O`, the values for the IC95 in [2] and in series [1] were over 1000 nM and 1000 nM, respectively. For the same compound, the IC50 in series [6] worked out at 10 nM.

On to `CC(C)(C)c1nc(O)c(O)c(C(=O)NCc2cccc3cc[nH]c23)n1`, for which the IC95 in series [2] and in series [1] was over 1000 nM throughout. In addition, the half-maximal inhibitory concentration (IC50) in series [6] came to 10 nM.

Take `CC(C)(C)c1nc(O)c(O)c(C(=O)NCc2ccc(F)cc2)n1`: the IC95 was determined as 2500 nM in [2] and 250 nM in series [1]. Further, in [6], the IC50 amounted to 10 nM.

For the compound `CC(C)NC(=O)c1cc(F)ccc1CNC(=O)c1nc(C(C)(C)C)n(C)c(=O)c1O`, the IC95 in series [2] and in series [1] was 60 nM throughout. For the same compound, in the series filed under Homo sapiens, the fraction unbound at 1 h worked out at 0.01. Moreover, the exposure (AUC) in the series with Rattus norvegicus [9] turned out to be 3.5 µM·h. Also, the half-life in [5] was 1.6 h. For the same compound, the concentration for half-maximal inhibition (IC50) in series [6] amounted to 90 nM. In the series on Rattus norvegicus [10], the F was found to be 44%.

`Cc1noc(-c2cc(F)ccc2CNC(=O)c2nc(C(C)(C)C)n(C)c(=O)c2O)n1`: the IC95 amounted to 120 nM in series [2] and 20 nM in series [1]. Further, the IC50 in series [6] was found to be 20 nM.

With `Cn1c(C(C)(C)C)nc(C(=O)NCc2ccc(F)cc2C(=O)NCC(F)(F)F)c(O)c1=O`, the IC95 stood at 120 nM in series [2] and 30 nM in series [1]. The compound further displayed a fraction unbound at 1 h in the series filed under Homo sapiens of 0.01. Besides, the half-inhibitory concentration (IC50) in series [6] amounted to 90 nM.

Consider `Cn1c(C(C)(C)C)nc(C(=O)NCc2ccc(F)cc2C(=O)N2CCCC2)c(O)c1=O`, for which the IC95 in [2] and in series [1] was 120 nM in each case. In addition, in series [6], the half-inhibitory concentration (IC50) turned out to be 230 nM.

For `Cc1noc(-c2cc(F)ccc2CNC(=O)c2nc(C(C)(C)C)nc(O)c2O)n1`, the values for the IC95 in [2] and in series [1] were over 1000 nM and 120 nM, respectively. In addition, the IC50 in [6] worked out at 20 nM.

For `CN1CCN(C(=O)c2cc(F)ccc2CNC(=O)c2nc(C(C)(C)C)n(C)c(=O)c2O)CC1`, the IC95 in series [2] and in series [1] was 120 nM throughout. In the series filed under Homo sapiens, the fraction unbound at 1 h amounted to 0.34. Besides, the half-inhibitory concentration (IC50) in series [6] came to 490 nM.

On to `Cn1c(C(C)(C)C)nc(C(=O)NCc2ccc(F)cc2)c(O)c1=O`, for which the results for the IC95 in series [2] and in series [1] were 370 nM and 120 nM, respectively. In series [6], the IC50 turned out to be 10 nM.

Take `Cn1c(C(C)(C)C)nc(C(=O)NCc2cccc3cc[nH]c23)c(O)c1=O`: the IC95 in series [2] was over 1000 nM; in series [1], 1000 nM. The IC50 in series [6] came to 20 nM.

In the case of `CNC(=O)c1cc(F)ccc1CNC(=O)c1nc(C(C)(C)C)nc(O)c1O`, the 50% inhibitory concentration (IC50) in series [6] turned out to be 20 nM.

For `CCNC(=O)c1cc(F)ccc1CNC(=O)c1nc(C(C)(C)C)n(C)c(=O)c1O`, the IC95 in series [2] and in [1] was 20 nM throughout. The unbound share (fraction unbound) at 1 h in the series listed under Homo sapiens was found to be 0.03. The AUC in series [3] worked out at 1.8 µM·h. Moreover, the clearance in series [4] is 21 mL/min/kg. Moreover, the half-life in [5] was 2.6 h. In series [6], the IC50 came out at 70 nM. The same compound displayed a bioavailability in [7] of 30%.

Turning to `CN(C)C(=O)c1cc(F)ccc1CNC(=O)c1nc(C(C)(C)C)n(C)c(=O)c1O`, the IC95 in series [2] and in [1] was 30 nM each time. The fraction unbound at 1 h in the series filed under Homo sapiens came out at 0.18. Besides, the half-maximal inhibitory concentration (IC50) in series [6] amounted to 180 nM.

Take `CNC(=O)c1cc(F)ccc1CNC(=O)c1nc(C(C)(C)C)n(C)c(=O)c1O`: the IC95 in [2] and in series [1] was 10 nM throughout. The fraction unbound at 1 h in the series listed under Homo sapiens came out at 0.07. For the same compound, the AUC in series [3] was 1.4 µM·h. The microsomal CLint at 1 µM in series [8] came out at 16 µL/min/mg. The same compound came in with a clearance in [4] of 24 mL/min/kg. Besides, in [5], the half-life was 1.6 h. Further, the half-inhibitory concentration (IC50) in [6] came to 20 nM. This compound also gave a bioavailability in series [7] of 18%.

Take `CCCNC(=O)c1cc(F)ccc1CNC(=O)c1nc(C(C)(C)C)n(C)c(=O)c1O`: the IC95 in series [2] worked out at 60 nM; in series [1], 30 nM. The fraction unbound at 1 h in the series filed under Homo sapiens was found to be 0.02. The IC50 in series [6] turned out to be 70 nM.

The record behind these values is ChEMBL document CHEMBL1144749, “Development of 2-t butyl-N-methyl pyrimidones as potent inhibitors of HIV integrase” (Bioorg Med Chem Lett, 2008).
